According to ChEMBL document CHEMBL4689842, “EUbOPEN Chemogenomics Library wave 1” (2021):
Values joined by “and” are separate entries in the source; they are usually repeats but may differ in a detail not shown here. Identical values can stand only once.

Tested on: U2OS
Test: Multiplex assay against U2OS
Type: toxicity, cell-based
Conditions: human
In short: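 Values for tubulin, mitochondrial-mass and membrane-permeability phenotypes are per cents of cells with healthy nuclei. These cells were identified by CellPathfinder machine-learning gating of live cells that had been stained at seeding with Hoechst33342, BioTracker Green Microtubule Cytoskeleton Dye, MitoTracker Red and Annexin V Alexa Fluor 680 and imaged on a CQ1 microscope at 37°C and 5% CO2 after compound addition. The gating first set Hoechst high-intensity objects apart from normal cells, then split normal cells into healthy, pyknosed or fragmented nuclei, and pyknosed cells into mitotic or apoptotic.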

[1] = 12 h, 10 µM, compound concentration 10 uM, replicate 1
[2] = 12 h, 10 µM, compound concentration 10 uM, replicate 2
[3] = 24 h, 10 µM, compound concentration 10 uM, replicate 1
[4] = 24 h, 10 µM, compound concentration 10 uM, replicate 2
[5] = 12 h, 1 µM, compound concentration 1 uM, replicate 1
[6] = 12 h, 1 µM, compound concentration 1 uM, replicate 2
[7] = 24 h, 1 µM, compound concentration 1 uM, replicate 1
[8] = 24 h, 1 µM, compound concentration 1 uM, replicate 2
[9] = 48 h, 1 µM, compound concentration 1 uM, replicate 1
[10] = 48 h, 1 µM, compound concentration 1 uM, replicate 2
[11] = 48 h, 10 µM, compound concentration 10 uM, replicate 1
[12] = 48 h, 10 µM, compound concentration 10 uM, replicate 2

CN1C(=O)c2sccc2N(C)c2nc(Nc3ccc(S(N)(=O)=O)cc3)ncc21
Population Apoptotic (%) [1]: 30% and 31%
Population Fragmented Nuclei (%) [1]: 5% and 4%
Population Healthy Nuclei (%) [1]: 88% and 84%
Population Hoechst High Intensity Objects (%) [1]: 1%
Population Membrane Permeable-Phenotype (%) [1]: 14% and 7%
Population Mitochondria Different-Phenotype (%) [1]: 17% and 22%
Population Mitotic Cells (%) [1]: 70% and 68%
Population Normal (%) [1]: 98%
Population Pyknosed Nuclei (%) [1]: 5% and 10%
Population Tubulin-Different-Phenotype (%) [1]: 15% and 31%
Total Cell Count [1]: 144 and 172
Population Fragmented Nuclei (%) [2]: 6% and 13%
Population Healthy Nuclei (%) [2]: 83% and 78%
Population Hoechst High Intensity Objects (%) [2]: 8% and 19%
Population Membrane Permeable-Phenotype (%) [2]: 19% and 8%
Population Mitochondria Different-Phenotype (%) [2]: 36% and 35%
Population Mitotic Cells (%) [2]: 90% and 66%
Population Normal (%) [2]: 91% and 80%
Population Pyknosed Nuclei (%) [2]: 9% and 7%
Population Tubulin-Different-Phenotype (%) [2]: 18% and 21%
Total Cell Count [2]: 94 and 98
Population Apoptotic (%) [3]: 28% and 42%
Population Fragmented Nuclei (%) [3]: 4% and 6%
Population Healthy Nuclei (%) [3]: 92% and 84%
Population Hoechst High Intensity Objects (%) [3]: 0% and 1%
Population Membrane Permeable-Phenotype (%) [3]: 7% and 6%
Population Mitochondria Different-Phenotype (%) [3]: 15% and 44%
Population Mitotic Cells (%) [3]: 71% and 57%
Population Normal (%) [3]: 99% and 98%
Population Pyknosed Nuclei (%) [3]: 2% and 9%
Population Tubulin-Different-Phenotype (%) [3]: 42%
Total Cell Count [3]: 142 and 237
Population Fragmented Nuclei (%) [4]: 9% and 12%
Population Healthy Nuclei (%) [4]: 80%
Population Hoechst High Intensity Objects (%) [4]: 8% and 12%
Population Membrane Permeable-Phenotype (%) [4]: 11%
Population Mitochondria Different-Phenotype (%) [4]: 57% and 27%
Population Mitotic Cells (%) [4]: 63% and 100%
Population Normal (%) [4]: 91% and 87%
Population Pyknosed Nuclei (%) [4]: 10% and 3%
Population Tubulin-Different-Phenotype (%) [4]: 17% and 40%
Total Cell Count [4]: 112 and 90

CN1CCN(c2ccc(OC(F)(F)F)c(Nc3ncc4c(n3)-c3c(c(C(N)=O)nn3CCO)CC4)c2)CC1 [ONVANSERTIB]
Population Apoptotic (%) [5]: 36%
Population Fragmented Nuclei (%) [5]: 14%
Population Healthy Nuclei (%) [5]: 78%
Population Hoechst High Intensity Objects (%) [5]: 6%
Population Membrane Permeable-Phenotype (%) [5]: 11%
Population Mitochondria Different-Phenotype (%) [5]: 10%
Population Mitotic Cells (%) [5]: 63%
Population Normal (%) [5]: 94%
Population Pyknosed Nuclei (%) [5]: 7%
Population Tubulin-Different-Phenotype (%) [5]: 13%
Total Cell Count [5]: 569
Population Apoptotic (%) [6]: 25%
Population Fragmented Nuclei (%) [6]: 11%
Population Healthy Nuclei (%) [6]: 80%
Population Hoechst High Intensity Objects (%) [6]: 14%
Population Membrane Permeable-Phenotype (%) [6]: 0%
Population Mitochondria Different-Phenotype (%) [6]: 14%
Population Mitotic Cells (%) [6]: 75%
Population Normal (%) [6]: 85%
Population Tubulin-Different-Phenotype (%) [6]: 16%
Total Cell Count [6]: 66
Population Apoptotic (%) [1]: 72%
Population Fragmented Nuclei (%) [1]: 10%
Population Healthy Nuclei (%) [1]: 79%
Population Hoechst High Intensity Objects (%) [1]: 6%
Population Membrane Permeable-Phenotype (%) [1]: 3%
Population Mitochondria Different-Phenotype (%) [1]: 77%
Population Mitotic Cells (%) [1]: 27%
Population Normal (%) [1]: 93%
Population Pyknosed Nuclei (%) [1]: 10%
Population Tubulin-Different-Phenotype (%) [1]: 84%
Total Cell Count [1]: 150
Population Apoptotic (%) [2]: 40%
Population Fragmented Nuclei (%) [2]: 9%
Population Healthy Nuclei (%) [2]: 78%
Population Hoechst High Intensity Objects (%) [2]: 19%
Population Membrane Permeable-Phenotype (%) [2]: 0%
Population Mitochondria Different-Phenotype (%) [2]: 84%
Population Mitotic Cells (%) [2]: 60%
Population Normal (%) [2]: 80%
Population Pyknosed Nuclei (%) [2]: 12%
Population Tubulin-Different-Phenotype (%) [2]: 78%
Total Cell Count [2]: 61
Population Apoptotic (%) [7]: 35%
Population Fragmented Nuclei (%) [7]: 14%
Population Healthy Nuclei (%) [7]: 73%
Population Hoechst High Intensity Objects (%) [7]: 7%
Population Membrane Permeable-Phenotype (%) [7]: 12%
Population Mitochondria Different-Phenotype (%) [7]: 17%
Population Mitotic Cells (%) [7]: 64%
Population Normal (%) [7]: 92%
Population Pyknosed Nuclei (%) [7]: 12%
Population Tubulin-Different-Phenotype (%) [7]: 18%
Total Cell Count [7]: 962
Population Apoptotic (%) [8]: 57%
Population Fragmented Nuclei (%) [8]: 21%
Population Healthy Nuclei (%) [8]: 65%
Population Hoechst High Intensity Objects (%) [8]: 5%
Population Membrane Permeable-Phenotype (%) [8]: 5%
Population Mitochondria Different-Phenotype (%) [8]: 32%
Population Mitotic Cells (%) [8]: 42%
Population Normal (%) [8]: 94%
Population Pyknosed Nuclei (%) [8]: 13%
Population Tubulin-Different-Phenotype (%) [8]: 11%
Total Cell Count [8]: 73
Population Apoptotic (%) [3]: 82%
Population Healthy Nuclei (%) [3]: 79%
Population Hoechst High Intensity Objects (%) [3]: 4%
Population Membrane Permeable-Phenotype (%) [3]: 1%
Population Mitochondria Different-Phenotype (%) [3]: 77%
Population Mitotic Cells (%) [3]: 17%
Population Normal (%) [3]: 95%
Population Pyknosed Nuclei (%) [3]: 9%
Population Tubulin-Different-Phenotype (%) [3]: 53%
Total Cell Count [3]: 151
Population Apoptotic (%) [4]: 40%
Population Fragmented Nuclei (%) [4]: 11%
Population Healthy Nuclei (%) [4]: 77%
Population Hoechst High Intensity Objects (%) [4]: 16%
Population Membrane Permeable-Phenotype (%) [4]: 5%
Population Mitochondria Different-Phenotype (%) [4]: 82%
Population Mitotic Cells (%) [4]: 60%
Population Normal (%) [4]: 83%
Population Pyknosed Nuclei (%) [4]: 11%
Population Tubulin-Different-Phenotype (%) [4]: 55%
Total Cell Count [4]: 55
Population Apoptotic (%) [9]: 62%
Population Fragmented Nuclei (%) [9]: 25%
Population Healthy Nuclei (%) [9]: 56%
Population Hoechst High Intensity Objects (%) [9]: 5%
Population Membrane Permeable-Phenotype (%) [9]: 14%
Population Mitochondria Different-Phenotype (%) [9]: 49%
Population Mitotic Cells (%) [9]: 37%
Population Normal (%) [9]: 94%
Population Pyknosed Nuclei (%) [9]: 18%
Population Tubulin-Different-Phenotype (%) [9]: 13%
Total Cell Count [9]: 1338
Population Apoptotic (%) [10]: 53%
Population Fragmented Nuclei (%) [10]: 27%
Population Healthy Nuclei (%) [10]: 45%
Population Hoechst High Intensity Objects (%) [10]: 6%
Population Membrane Permeable-Phenotype (%) [10]: 24%
Population Mitochondria Different-Phenotype (%) [10]: 48%
Population Mitotic Cells (%) [10]: 46%
Population Normal (%) [10]: 93%
Population Pyknosed Nuclei (%) [10]: 27%
Population Tubulin-Different-Phenotype (%) [10]: 12%
Total Cell Count [10]: 97
Population Apoptotic (%) [11]: 91%
Population Fragmented Nuclei (%) [11]: 17%
Population Healthy Nuclei (%) [11]: 63%
Population Hoechst High Intensity Objects (%) [11]: 2%
Population Membrane Permeable-Phenotype (%) [11]: 5%
Population Mitochondria Different-Phenotype (%) [11]: 60%
Population Mitotic Cells (%) [11]: 8%
Population Normal (%) [11]: 97%
Population Pyknosed Nuclei (%) [11]: 19%
Population Tubulin-Different-Phenotype (%) [11]: 43%
Total Cell Count [11]: 153
Population Apoptotic (%) [12]: 57%
Population Fragmented Nuclei (%) [12]: 20%
Population Hoechst High Intensity Objects (%) [12]: 10%
Population Membrane Permeable-Phenotype (%) [12]: 28%
Population Mitochondria Different-Phenotype (%) [12]: 67%
Population Mitotic Cells (%) [12]: 42%
Population Normal (%) [12]: 89%
Population Pyknosed Nuclei (%) [12]: 15%
Population Tubulin-Different-Phenotype (%) [12]: 57%
Total Cell Count [12]: 59
